Data from ChEMBL document CHEMBL2150892, “Neuroprotective Tri- and Tetracyclic BChE Inhibitors Releasing Reversible Inhibitors upon Carbamate Transfer” (ACS Med Chem Lett, 2012).
Active and inactive are the calls of the source. The calls are words filed in the database; no cut-off is given here.

How the values were obtained:
[1] = tested on: HT-22; assay: Neuroprotective activity against glutamate-induced oxidative stress in mouse HT22 cells assessed as reduction of intracellular ROS formation at 5 uM after 24 hrs by MTT assay; type: functional, cell-based
Outline: (§1)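 Murine hippocampal HT-22 cells, which lack ionotropic glutamate receptors, were challenged with extracellular glutamate to cause oxidative (oxytotic) cell death. Compounds were tested at 10 μM and 5 μM against this glutamate-induced toxicity.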

[2] = Antioxidant activity assessed as trolox equivalents of peroxyl radical scavenging activity by ORAC assay; type: functional
Outline: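 ORAC assay: measures how well each compound protects fluorescein from destruction by peroxyl radicals. Capacity is expressed as trolox equivalents, with trolox as the reference.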

[3] = Selectivity ratio of IC50 for Electric eel AChE to IC50 for equine serum BChE
Outline: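 Selectivity ratio calculated as IC50(AChE)/IC50(BChE). AChE was from electric eel and BChE from equine serum. Each IC50 is a mean of at least three independent determinations.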

[4] = tested on: HT-22; assay: Neuroprotective activity against glutamate-induced oxidative stress in mouse HT22 cells assessed as reduction of intracellular ROS formation at 10 uM after 24 hrs by MTT assay; type: functional, cell-based; outline: as §1
[5] = target: T1, Acetylcholinesterase (Electrophorus electricus, UniProt O42275); assay: Inhibition of Electric eel AChE using acetylthiocholine as substrate after 2 mins
Outline: (§2)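 Enzyme sources were electric eel AChE and equine serum BChE. Values are means of at least three independent determinations.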

[6] = target: T2, Cholinesterase (Equus caballus, UniProt P81908); assay: Inhibition of equine serum BChE using acetylthiocholine as substrate after 2 mins; outline: as §2
[7] = target: Acetylcholinesterase (Electrophorus electricus) (UniProt O42275); assay: Time dependent inhibition of Electric eel AChE assessed as stability constants of inhibitor-enzyme complex using acetylthiocholine as substrate at 10 to 50 nM after 60 mins
[8] = target: Acetylcholinesterase (Electrophorus electricus) (UniProt O42275); assay: Inhibition of Electric eel AChE using acetylthiocholine as substrate at 100 uM after 2 mins
Outline: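 Enzyme sources were electric eel AChE and equine serum BChE. Values are means of at least three independent determinations. Single-point entries are % inhibition at 100 μM.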

[9] = target: T2, Cholinesterase; assay: Time dependent inhibition of equine serum BChE assessed as stability constants of inhibitor-enzyme complex using acetylthiocholine as substrate after 60 mins
[10] = target: T1, Acetylcholinesterase; assay: Time dependent inhibition of Electric eel AChE assessed as stability constants of inhibitor-enzyme complex using acetylthiocholine as substrate after 60 mins

T1 sequence (O42275 whole entry): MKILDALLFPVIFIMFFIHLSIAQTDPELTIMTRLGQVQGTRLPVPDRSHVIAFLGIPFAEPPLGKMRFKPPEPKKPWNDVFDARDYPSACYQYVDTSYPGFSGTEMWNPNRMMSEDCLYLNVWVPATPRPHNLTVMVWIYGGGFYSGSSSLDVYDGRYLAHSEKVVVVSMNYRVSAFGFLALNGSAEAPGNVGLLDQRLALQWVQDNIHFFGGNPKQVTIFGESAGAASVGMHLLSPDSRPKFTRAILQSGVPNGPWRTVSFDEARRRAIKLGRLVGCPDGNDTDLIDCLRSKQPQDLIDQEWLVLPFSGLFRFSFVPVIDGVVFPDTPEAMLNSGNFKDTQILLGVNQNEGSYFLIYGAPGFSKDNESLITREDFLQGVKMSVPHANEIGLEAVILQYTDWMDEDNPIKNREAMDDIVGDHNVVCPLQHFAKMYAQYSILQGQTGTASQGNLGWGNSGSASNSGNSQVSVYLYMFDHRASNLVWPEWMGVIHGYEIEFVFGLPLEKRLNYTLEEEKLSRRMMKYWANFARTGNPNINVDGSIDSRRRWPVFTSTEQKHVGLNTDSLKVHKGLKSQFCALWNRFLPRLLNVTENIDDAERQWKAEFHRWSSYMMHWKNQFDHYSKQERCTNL
T2 sequence (P81908 whole entry): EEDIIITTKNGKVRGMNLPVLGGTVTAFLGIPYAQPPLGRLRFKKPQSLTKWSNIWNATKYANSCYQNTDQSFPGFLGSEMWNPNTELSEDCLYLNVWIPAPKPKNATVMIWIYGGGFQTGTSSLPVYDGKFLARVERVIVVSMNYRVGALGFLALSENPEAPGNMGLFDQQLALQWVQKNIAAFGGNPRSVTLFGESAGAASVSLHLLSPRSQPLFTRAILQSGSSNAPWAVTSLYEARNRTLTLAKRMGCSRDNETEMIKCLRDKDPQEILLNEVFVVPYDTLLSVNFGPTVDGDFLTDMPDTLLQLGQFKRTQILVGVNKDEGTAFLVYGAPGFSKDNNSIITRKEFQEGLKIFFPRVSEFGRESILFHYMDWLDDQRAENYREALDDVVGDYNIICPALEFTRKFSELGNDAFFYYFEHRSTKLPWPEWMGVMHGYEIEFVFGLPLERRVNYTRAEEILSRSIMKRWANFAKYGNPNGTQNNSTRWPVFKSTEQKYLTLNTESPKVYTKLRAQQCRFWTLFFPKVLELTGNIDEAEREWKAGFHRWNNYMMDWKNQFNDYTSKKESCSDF
Chain of Acetylcholinesterase (Electrophorus electricus) (O42275 24-633 limits assumed): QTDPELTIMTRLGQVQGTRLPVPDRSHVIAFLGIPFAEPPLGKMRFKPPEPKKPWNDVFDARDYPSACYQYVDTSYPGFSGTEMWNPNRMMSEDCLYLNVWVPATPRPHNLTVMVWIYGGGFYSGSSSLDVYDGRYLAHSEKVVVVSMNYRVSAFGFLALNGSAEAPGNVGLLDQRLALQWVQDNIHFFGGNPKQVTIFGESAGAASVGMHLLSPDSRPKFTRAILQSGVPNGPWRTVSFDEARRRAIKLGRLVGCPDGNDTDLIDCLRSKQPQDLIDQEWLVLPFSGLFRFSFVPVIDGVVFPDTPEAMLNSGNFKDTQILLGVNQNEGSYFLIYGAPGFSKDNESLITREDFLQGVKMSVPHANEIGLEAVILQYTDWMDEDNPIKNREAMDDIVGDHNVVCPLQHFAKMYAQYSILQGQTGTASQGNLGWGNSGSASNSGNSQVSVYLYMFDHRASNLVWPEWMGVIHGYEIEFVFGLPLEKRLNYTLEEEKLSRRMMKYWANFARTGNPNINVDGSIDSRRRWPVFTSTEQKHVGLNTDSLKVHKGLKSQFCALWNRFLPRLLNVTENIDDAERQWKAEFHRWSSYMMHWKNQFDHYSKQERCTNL

Row | Compound | Activity [1] | Ratio [2] | Ratio IC50 [3] | Activity [4] | IC50 ([5]; read-out: IC50) [µM] | IC50 ([6]; read-out: IC50) [µM] | inhibition [7] | inhibition [8] | Ki [9] [µM] | IC50 ([5]; read-out: pIC50 (converted)) [µM] | IC50 ([6]; read-out: pIC50 (converted)) [µM] | Ki [10] [µM]
1 | CN1c2ccc(O)cc2CN2CCc3ccccc3C21 (configuration not stated) | Active | 2.87 | 2.5 | Active | 110 | 44.3 | – | – | – | – | – | –
2 | CC(C)c1ccc(NC(=O)Oc2ccc3c(c2)CN2CCc4ccccc4C2N3C)cc1 (configuration not stated) | – | – | > 1500 | – | – | 0.131 | – | – | – | – | – | –
3 | CCCCCCCNC(=O)Oc1ccc2c(c1)CN1CCCC1N2C (configuration not stated) | Active | 1.03 | 16.6 | Active | 32.3 | 1.95 | – | – | – | – | – | –
4 | CN1c2ccc(O)cc2CN2CCCc3ccccc3C21 (configuration not stated) | Active | 2.48 | 5.2 | Active | 37.8 | 7.3 | – | – | – | – | – | –
5 | COc1ccc2c(c1)CN1CCCc3ccccc3C1N2C (configuration not stated) | – | 1.2 | > 6.7 | – | – | 29.7 | – | – | – | – | – | –
6 | Cc1ccccc1NC(=O)Oc1ccc2c(c1)CN1CCc3ccccc3C1N2C (configuration not stated) | – | – | > 1350 | – | – | 0.144 | – | – | – | – | – | –
7 | CN1c2ccccc2CN2CCc3ccccc3C21 (configuration not stated) | – | 0.92 | 3.3 | inactive | 145 | 44 | – | – | – | – | – | –
8 | COc1cccc(NC(=O)Oc2ccc3c(c2)CN2CCc4ccccc4C2N3C)c1 (configuration not stated) | – | – | > 900 | – | – | 0.218 | – | – | – | – | – | –
9 | CN1c2ccccc2CN2CCCC21 (configuration not stated) | – | – | 3.4 | – | 131 | 38.9 | – | – | – | – | – | –
10 | CCCCCCCNC(=O)Oc1ccc2c(c1)CN1CCc3ccccc3C1N2C (configuration not stated) | – | 0.3 | > 15000 | Active | – | 0.06 | inactive | inactive | 0.0127 | – | – | –
11 | Cc1ccccc1NC(=O)Oc1ccc2c(c1)CN1CCCC1N2C (configuration not stated) | – | – | 16.1 | – | 66.3 | 4.11 | – | – | – | – | – | –
12 | COc1cccc(NC(=O)Oc2ccc3c(c2)CN2CCCC2N3C)c1 (configuration not stated) | – | – | 5.3 | – | 40.2 | 7.52 | – | – | – | – | – | –
13 | CCCCCCCNC(=O)Oc1ccc2c(c1)CN1CCCc3ccccc3C1N2C (configuration not stated) | – | 0.86 | > 4000 | Active | – | 0.046 | – | – | – | – | – | –
14 | CCN(C)C(=O)Oc1ccc2c(c1)CN1CCc3ccccc3C1N2C (configuration not stated) | – | 0.65 | 54.2 | inactive | 24.4 | 0.45 | – | – | 0.275 | 234 | 24.5 | 1.12
15 | CC(C)c1ccc(NC(=O)Oc2ccc3c(c2)CN2CCCC2N3C)cc1 (configuration not stated) | – | – | > 66.6 | – | – | 3 | – | – | – | – | – | –
16 | CN1c2ccccc2CN2CCCc3ccccc3C21 (configuration not stated) | – | – | > 8.4 | – | – | 23.7 | – | – | – | – | – | –
17 | CN1c2ccc(O)cc2CN2CCCC21 (configuration not stated) | Active | 3.43 | 0.75 | Active | 30.6 | 41 | – | – | – | 30.2 | – | –
18 | COc1ccc2c(c1)CN1CCc3ccccc3C1N2C (configuration not stated) | inactive | 0.51 | 4.2 | – | 232 | 55.6 | – | – | – | – | – | –
